Experiments:
[1] = target: Histone deacetylase 3 (Homo sapiens, UniProt O15379); assay: Inhibition of HDAC3 (unknown origin) using fluorogenic tetrapeptide RHKK(Ac) substrate by fluorescence assay
[2] = Antitumor activity against human HCT116 cells xenografted in athymic nude mouse assessed as tumor volume inhibition at 100 mg/kg, po qd for 5 days a week for 3 weeks; assay type: functional; details: HCT-116
Procedure, shortened: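 Female athymic nude mice, 5–6 weeks old, were inoculated sc in the right flank with 5 × 10⁶ exponentially growing tumor cells per 100 μL. Oral dosing once daily began 3 days after tumor injection, in Solutol HS15 diluted 1/20 in water. Tumor volume inhibition was calculated as TVI% = 100 − [(mean TV treated/mean TV control) × 100].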

[3] = Intrinsic clearance in human hepatocytes assessed per million cells at 5 uM by LCMS/MS analysis; assay type: ADME, cell-based, Hepatocyte; details: read-out: CLH
Procedure, shortened: (§1)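 Incubation in human hepatocytes. […] Values are means of at least three experiments.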

[4] = target: T1, Histone deacetylase 8 (Homo sapiens, UniProt Q9BY41); assay: Inhibition of HDAC8 (unknown origin) using fluorogenic tetrapeptide RHK(Ac)K(Ac) substrate by fluorescence assay
T1 sequence (Q9BY41 whole entry): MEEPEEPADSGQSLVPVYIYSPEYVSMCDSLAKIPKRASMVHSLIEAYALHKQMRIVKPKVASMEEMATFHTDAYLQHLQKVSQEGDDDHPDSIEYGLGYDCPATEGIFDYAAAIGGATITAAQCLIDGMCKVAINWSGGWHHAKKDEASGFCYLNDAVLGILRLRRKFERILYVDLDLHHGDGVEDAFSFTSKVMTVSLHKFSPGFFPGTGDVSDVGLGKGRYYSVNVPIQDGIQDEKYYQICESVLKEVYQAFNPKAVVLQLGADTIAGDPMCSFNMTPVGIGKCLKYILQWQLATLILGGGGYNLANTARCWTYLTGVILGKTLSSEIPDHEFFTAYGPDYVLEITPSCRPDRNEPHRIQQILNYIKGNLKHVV

[5] = target: T2, Protein deacetylase HDAC6 (Homo sapiens, UniProt Q9UBN7); assay: Inhibition of HDAC6 (unknown origin) using fluorogenic tetrapeptide RHKK(Ac) substrate by fluorescence assay
T2 sequence (Q9UBN7 whole entry): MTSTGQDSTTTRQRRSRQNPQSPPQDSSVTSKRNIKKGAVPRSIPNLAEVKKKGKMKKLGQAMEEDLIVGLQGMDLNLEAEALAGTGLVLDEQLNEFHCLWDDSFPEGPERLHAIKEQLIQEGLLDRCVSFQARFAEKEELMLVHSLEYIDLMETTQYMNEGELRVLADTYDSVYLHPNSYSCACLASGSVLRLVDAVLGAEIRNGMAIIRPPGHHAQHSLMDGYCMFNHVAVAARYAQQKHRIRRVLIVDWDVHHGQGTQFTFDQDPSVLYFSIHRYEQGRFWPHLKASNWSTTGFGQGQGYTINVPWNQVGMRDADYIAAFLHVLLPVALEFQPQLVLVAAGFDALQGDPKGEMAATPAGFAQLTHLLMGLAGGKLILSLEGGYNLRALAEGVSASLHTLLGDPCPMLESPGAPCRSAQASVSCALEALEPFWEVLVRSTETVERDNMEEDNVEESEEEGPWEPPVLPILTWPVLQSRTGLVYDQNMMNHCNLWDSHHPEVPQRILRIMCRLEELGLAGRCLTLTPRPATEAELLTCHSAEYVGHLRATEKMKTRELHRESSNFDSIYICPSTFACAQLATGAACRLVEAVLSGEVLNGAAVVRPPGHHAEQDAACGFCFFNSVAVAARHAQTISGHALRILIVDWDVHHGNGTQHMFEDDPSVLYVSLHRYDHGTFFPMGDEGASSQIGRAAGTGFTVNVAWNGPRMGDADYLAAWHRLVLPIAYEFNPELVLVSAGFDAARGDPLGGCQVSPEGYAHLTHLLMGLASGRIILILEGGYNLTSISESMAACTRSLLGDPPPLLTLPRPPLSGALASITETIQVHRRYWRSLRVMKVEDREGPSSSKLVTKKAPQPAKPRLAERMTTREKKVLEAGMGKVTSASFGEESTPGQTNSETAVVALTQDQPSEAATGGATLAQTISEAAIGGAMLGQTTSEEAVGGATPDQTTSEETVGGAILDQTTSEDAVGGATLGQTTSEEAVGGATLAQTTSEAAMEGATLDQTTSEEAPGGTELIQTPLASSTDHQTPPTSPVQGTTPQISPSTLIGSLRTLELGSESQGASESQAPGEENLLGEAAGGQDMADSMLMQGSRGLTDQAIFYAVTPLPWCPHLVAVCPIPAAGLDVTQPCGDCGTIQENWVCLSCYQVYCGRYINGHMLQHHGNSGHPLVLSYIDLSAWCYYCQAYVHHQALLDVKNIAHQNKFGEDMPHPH

[6] = system: Mus musculus; assay: Toxicity in human HCT116 cells xenografted athymic nude mouse assessed as body weight loss at 100 mg/kg, po qd for 5 days a week for 3 weeks; assay type: organism-based, HCT-116; parameters: dose 100 mg/kg, route oral; details: in vivo
Procedure, shortened: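 Nude mice (female, athymic, 5–6 weeks) carried sc right-flank xenografts of 5 × 10⁶ cells per 100 μL. Oral treatment once daily started 3 days after inoculation.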

[7] = Half life in human hepatocytes at 5 uM by LCMS/MS analysis; assay type: ADME, cell-based, Hepatocyte; procedure, shortened: as §1
[8] = target: Histone deacetylase 1 (Homo sapiens, UniProt Q13547); assay: Inhibition of HDAC1 (unknown origin) using fluorogenic tetrapeptide RHKK(Ac) substrate by fluorescence assay
Chain of Histone deacetylase 1 (Q13547 whole entry): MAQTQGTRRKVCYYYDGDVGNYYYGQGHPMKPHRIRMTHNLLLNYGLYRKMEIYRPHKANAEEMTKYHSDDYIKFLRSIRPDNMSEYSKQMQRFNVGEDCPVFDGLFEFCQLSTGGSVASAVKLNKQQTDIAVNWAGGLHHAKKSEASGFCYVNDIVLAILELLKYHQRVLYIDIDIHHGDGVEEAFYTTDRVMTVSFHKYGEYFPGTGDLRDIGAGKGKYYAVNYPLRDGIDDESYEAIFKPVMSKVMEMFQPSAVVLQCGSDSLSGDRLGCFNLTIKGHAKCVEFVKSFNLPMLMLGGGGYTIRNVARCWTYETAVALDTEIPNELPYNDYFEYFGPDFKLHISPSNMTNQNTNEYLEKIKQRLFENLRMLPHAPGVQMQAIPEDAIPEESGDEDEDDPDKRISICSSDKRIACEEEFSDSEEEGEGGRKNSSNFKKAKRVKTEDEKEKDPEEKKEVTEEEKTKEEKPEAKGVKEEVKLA

[9] = Efflux ratio of permeability from apical to basolateral side to basolateral to apical side of human Caco2 cells in presence of digoxin; assay type: ADME, cell-based; details: caco-2
Procedure, shortened: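 Caco-2 AB/BA flux ratio measured with digoxin coincubated with test and reference compounds. Means of at least three experiments.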

[10] = target: T3, Histone deacetylase 11 (Homo sapiens, UniProt Q96DB2); assay: Inhibition of HDAC11 (unknown origin) using fluorogenic tetrapeptide RHKK(Ac) substrate by fluorescence assay
T3 sequence (Q96DB2 whole entry): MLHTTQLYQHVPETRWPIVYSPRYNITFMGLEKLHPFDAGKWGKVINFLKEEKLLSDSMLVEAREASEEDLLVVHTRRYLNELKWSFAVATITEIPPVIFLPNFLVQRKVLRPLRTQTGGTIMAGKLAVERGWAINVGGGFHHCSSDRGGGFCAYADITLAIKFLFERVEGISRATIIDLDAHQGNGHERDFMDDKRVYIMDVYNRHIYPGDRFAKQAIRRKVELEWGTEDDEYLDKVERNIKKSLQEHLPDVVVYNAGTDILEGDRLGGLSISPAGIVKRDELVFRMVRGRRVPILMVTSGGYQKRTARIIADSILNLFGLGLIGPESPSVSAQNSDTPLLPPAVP

[11] = target: Histone deacetylase 2 (Homo sapiens, UniProt Q92769); assay: Inhibition of HDAC2 (unknown origin) using fluorogenic tetrapeptide RHKK(Ac) substrate by fluorescence assay
Chain of Histone deacetylase 2 (Q92769 whole entry): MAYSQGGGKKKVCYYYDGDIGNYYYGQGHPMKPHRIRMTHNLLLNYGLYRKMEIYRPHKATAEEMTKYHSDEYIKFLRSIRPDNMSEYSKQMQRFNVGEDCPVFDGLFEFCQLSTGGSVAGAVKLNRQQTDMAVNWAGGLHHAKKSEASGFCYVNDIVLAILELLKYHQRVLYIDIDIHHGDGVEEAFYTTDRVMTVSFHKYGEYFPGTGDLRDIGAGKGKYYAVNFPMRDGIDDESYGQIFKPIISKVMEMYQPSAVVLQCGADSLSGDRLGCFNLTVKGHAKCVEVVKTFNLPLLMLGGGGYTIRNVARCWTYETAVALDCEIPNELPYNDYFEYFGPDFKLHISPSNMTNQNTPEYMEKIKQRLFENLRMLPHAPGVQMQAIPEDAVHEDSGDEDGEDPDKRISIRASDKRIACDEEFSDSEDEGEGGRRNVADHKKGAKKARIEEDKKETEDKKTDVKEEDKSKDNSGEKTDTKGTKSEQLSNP

Chain of Histone deacetylase 3 (O15379 whole entry): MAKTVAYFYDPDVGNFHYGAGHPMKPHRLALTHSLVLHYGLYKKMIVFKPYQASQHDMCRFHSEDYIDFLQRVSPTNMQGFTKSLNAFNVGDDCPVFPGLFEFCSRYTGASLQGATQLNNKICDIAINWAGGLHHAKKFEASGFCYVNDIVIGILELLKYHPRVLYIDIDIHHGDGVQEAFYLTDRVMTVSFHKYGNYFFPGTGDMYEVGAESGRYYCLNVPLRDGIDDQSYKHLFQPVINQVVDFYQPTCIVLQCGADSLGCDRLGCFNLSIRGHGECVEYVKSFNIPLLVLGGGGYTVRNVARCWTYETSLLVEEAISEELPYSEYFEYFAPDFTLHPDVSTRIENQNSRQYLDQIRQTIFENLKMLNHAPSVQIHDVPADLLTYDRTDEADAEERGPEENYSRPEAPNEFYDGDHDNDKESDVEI

IC50 [1]: 5 nM | hepatocyte CLint at 5 µM [3]: 15.4 µL/min/1e6 cells | IC50 [4]: 281 nM | IC50 [5]: 3 nM | half-life at 5 µM [7]: 45 min | IC50 [8]: 13 nM | Ratio [9]: 3.6 | IC50 [10]: 14 nM | IC50 [11]: 78 nM
SMILES: O=C1CC[C@@H](C(=O)N[C@H](CCCCCS)C(=O)Nc2ccccc2)N1
inhibition in vivo at 100 mg/kg [2]: 27% | Activity [6]: 3%
